Measured values published in ChEMBL document CHEMBL4390675, “Dopamine D4 Receptor-Selective Compounds Reveal Structure-Activity Relationships that Engender Agonist Efficacy” (J Med Chem, 2019).
The source made the active and inactive calls. The calls are words filed in the database; no cut-off is given here.

The molecules below were run against T1, D(2) dopamine receptor (Homo sapiens, UniProt P14416) (assay: Agonist activity at human D2L receptor expressed in CHOK1 cells assessed as induction of beta-arrestin recruitment measured after 90 mins by luminescence assay relative to control). Details: not given.
T1 sequence (P14416 whole entry): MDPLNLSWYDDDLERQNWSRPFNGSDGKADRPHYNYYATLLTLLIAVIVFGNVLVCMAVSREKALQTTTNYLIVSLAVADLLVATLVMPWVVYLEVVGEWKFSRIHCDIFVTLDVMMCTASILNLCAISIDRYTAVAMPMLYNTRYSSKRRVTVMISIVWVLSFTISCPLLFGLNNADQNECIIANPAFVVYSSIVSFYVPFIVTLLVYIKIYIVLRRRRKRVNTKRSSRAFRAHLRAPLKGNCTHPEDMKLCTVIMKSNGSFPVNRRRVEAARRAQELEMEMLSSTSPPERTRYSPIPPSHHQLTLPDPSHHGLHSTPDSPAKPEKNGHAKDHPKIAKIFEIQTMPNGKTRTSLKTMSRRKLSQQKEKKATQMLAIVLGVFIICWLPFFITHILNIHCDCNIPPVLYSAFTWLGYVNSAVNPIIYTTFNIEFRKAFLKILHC
Assay type: cell-based
Procedure, shortened: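 PathHunter enzyme-complementation assay in CHO-K1 cells stably expressing human D2R long isoform, seeded 2625 cells/well and incubated overnight. Compounds diluted in PBS with 0.2 μM sodium metabisulfite, tested at multiple concentrations, 90 min at 37 °C. Detection reagent then 45–60 min at room temperature, luminescence read. Normalized to maximal dopamine response. Nonlinear regression of triplicate runs, n = 3–4.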

Compound	Emax [%]
Cc1cccc(NC(=O)CCN2CCN(c3ccccn3)CC2)c1	44.1
O=C(CN1CCN(c2ccccn2)CC1)Nc1cccnc1	21.3

The molecules below were run against T2, D(3) dopamine receptor (Homo sapiens, UniProt P35462) (assay: Agonist activity at human D3 receptor expressed in CHOK1 cells assessed as induction of beta-arrestin recruitment measured after 90 mins by luminescence assay). Details: read-out: EC50.
T2 sequence (P35462 whole entry): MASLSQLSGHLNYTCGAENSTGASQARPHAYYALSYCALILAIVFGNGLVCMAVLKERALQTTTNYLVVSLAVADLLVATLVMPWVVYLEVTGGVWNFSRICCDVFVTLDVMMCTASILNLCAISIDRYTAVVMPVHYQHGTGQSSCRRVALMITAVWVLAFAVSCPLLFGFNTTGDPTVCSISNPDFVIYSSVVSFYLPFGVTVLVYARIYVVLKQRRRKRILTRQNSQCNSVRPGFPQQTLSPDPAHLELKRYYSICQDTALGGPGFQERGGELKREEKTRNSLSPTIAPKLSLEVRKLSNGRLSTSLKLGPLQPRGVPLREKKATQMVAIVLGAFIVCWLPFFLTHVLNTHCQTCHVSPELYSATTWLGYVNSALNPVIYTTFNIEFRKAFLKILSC
Assay type: cell-based
Procedure, shortened: (§1)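 PathHunter enzyme-complementation assay in CHO-K1 cells stably expressing human D2R long isoform, D3R or D4R, seeded overnight in Ham's F12/10% FBS. Compounds were diluted in PBS with 0.2 μM sodium metabisulfite and applied at multiple concentrations for 90 min at 37 °C. Detection reagent was added for 45–60 min at room temperature, then luminescence was read. Values are % of maximal dopamine response, from nonlinear regression of triplicate runs, mean ± SEM, n = 3–4.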

Compound	EC50 [nM]
Cc1cccc(NC(=O)CCN2CCN(c3ccccn3)CC2)c1	1600
O=C(CN1CCN(c2ccccn2)CC1)Nc1cccnc1	2800

What follows are molecules tested against T3, D(4) dopamine receptor (Homo sapiens, UniProt P21917) (assay: Antagonist activity at human D4 receptor expressed in CHOK1 cells assessed as inhibition of dopamine-induced beta-arrestin recruitment measured after 90 mins by luminescence assay). Details: read-out: IC50.
T3 sequence (P21917 whole entry): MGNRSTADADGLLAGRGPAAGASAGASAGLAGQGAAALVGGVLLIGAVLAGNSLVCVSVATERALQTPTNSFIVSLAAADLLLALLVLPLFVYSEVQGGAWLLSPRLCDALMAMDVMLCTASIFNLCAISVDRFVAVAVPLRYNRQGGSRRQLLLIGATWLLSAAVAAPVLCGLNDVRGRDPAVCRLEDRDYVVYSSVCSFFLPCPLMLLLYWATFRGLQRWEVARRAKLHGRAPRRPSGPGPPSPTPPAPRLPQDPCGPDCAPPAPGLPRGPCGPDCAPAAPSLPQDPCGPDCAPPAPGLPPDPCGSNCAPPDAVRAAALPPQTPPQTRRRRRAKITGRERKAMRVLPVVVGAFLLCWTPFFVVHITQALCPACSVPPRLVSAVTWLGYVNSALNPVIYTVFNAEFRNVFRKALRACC
Assay type: cell-based

Compound	IC50 [nM]
Cc1cccc(NC(=O)CCN2CCN(c3ccccn3)CC2)c1	1090
O=C(CN1CCN(c2ccccn2)CC1)Nc1cccnc1	25800

What follows are molecules tested against T2, D(3) dopamine receptor (assay: Displacement of [3H]N-methylspiperone from human D3 receptor expressed in HEK293 cell membranes measured after 60 mins by scintillation counting method). Details: not given.
Procedure, shortened: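 HEK293 cells stably expressing human D3R; membranes in EBSS buffer pH 7.4, stored at −80 °C. 20 μg protein/well with 0.4 nM [3H]N-methylspiperone (final), half-log dilutions in 30% DMSO, in triplicate. 60 min at room temperature, then GF/B filtration. Nonspecific binding with 10 μM (+)-butaclamol.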

Compound	Ki [nM]
Cc1cccc(NC(=O)CCN2CCN(c3ccccn3)CC2)c1	3790
O=C(CN1CCN(c2ccccn2)CC1)Nc1cccnc1	> 50000

Each molecule was assayed against T3, D(4) dopamine receptor (assay: Displacement of [3H](R)-(+)-7-OH-DPAT from human D4.4 receptor expressed in HEK293 cell membranes measured after 90 mins by scintillation counting method). Details: not given.
Procedure, shortened: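 HEK293 cells stably expressing human D4.4R; membranes used fresh in 50 mM Tris, 10 mM MgCl2, 1 mM EDTA, pH 7.4. 60 μg protein/well with 3 nM [3H]-(R)-(+)-7-OH-DPAT (final), half-log dilutions in 30% DMSO, in triplicate. 90 min at room temperature, then GF/B filtration. Nonspecific binding with 10 μM (+)-butaclamol.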

Compound	Ki [nM]
Cc1cccc(NC(=O)CCN2CCN(c3ccccn3)CC2)c1	32.2

Each molecule was assayed against T1, D(2) dopamine receptor (assay: Antagonist activity at human D2L receptor expressed in CHOK1 cells assessed as inhibition of dopamine-induced beta-arrestin recruitment measured after 90 mins by luminescence assay). Details: not given.
Assay type: cell-based
Procedure, shortened: (§2)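 Antagonist-mode PathHunter β-arrestin assay in CHO-K1 cells stably expressing human D2R long isoform or D3R, seeded overnight. Compound dilutions in PBS with 0.2 μM metabisulfite were co-incubated with an EC80 dopamine concentration for 90 min at 37 °C. Detection reagent was added for 45–60 min at room temperature, then luminescence was read. Values are % of dopamine EC80 response, from nonlinear regression of triplicate runs, n = 3–4.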

Compound	IC50
O=C(CN1CCN(c2ccccn2)CC1)Nc1cccnc1	Not Active

The molecules below were run against T3, D(4) dopamine receptor (assay: Antagonist activity at human D4 receptor expressed in CHOK1 cells assessed as suppression of dopamine-induced inhibition of forskolin-stimulated cAMP accumulation measured after 30 mins by Eu-cAMP tracer based TR-FRET assay). Details: not given.
Assay type: functional, cell-based

Compound	IC50 [nM]
Cc1cccc(NC(=O)CCN2CCN(c3ccccn3)CC2)c1	1630
O=C(CN1CCN(c2ccccn2)CC1)Nc1cccnc1	86500

These molecules were tested against T1, D(2) dopamine receptor (assay: Antagonist activity at human D2L receptor expressed in CHOK1 cells assessed as suppression of dopamine-induced inhibition of forskolin-stimulated cAMP accumulation measured after 30 mins by Eu-cAMP tracer based TR-FRET assay relative to dopamine). Details: 0.5 h.
Assay type: cell-based

Compound	inhibition (INH) [%]
O=C(CN1CCN(c2ccccn2)CC1)Nc1cccnc1	100

These molecules were tested against D(1A) dopamine receptor (Homo sapiens) (UniProt P21728) (assay: Antagonist activity at D1 receptor (unknown origin) stably expressed in CHOK1 cells assessed as inhibition of dopamine-induced beta-arrestin recruitment measured after 90 mins by luminescence assay). Details: not given.
Chain of D(1A) dopamine receptor (Homo sapiens) (P21728 whole entry): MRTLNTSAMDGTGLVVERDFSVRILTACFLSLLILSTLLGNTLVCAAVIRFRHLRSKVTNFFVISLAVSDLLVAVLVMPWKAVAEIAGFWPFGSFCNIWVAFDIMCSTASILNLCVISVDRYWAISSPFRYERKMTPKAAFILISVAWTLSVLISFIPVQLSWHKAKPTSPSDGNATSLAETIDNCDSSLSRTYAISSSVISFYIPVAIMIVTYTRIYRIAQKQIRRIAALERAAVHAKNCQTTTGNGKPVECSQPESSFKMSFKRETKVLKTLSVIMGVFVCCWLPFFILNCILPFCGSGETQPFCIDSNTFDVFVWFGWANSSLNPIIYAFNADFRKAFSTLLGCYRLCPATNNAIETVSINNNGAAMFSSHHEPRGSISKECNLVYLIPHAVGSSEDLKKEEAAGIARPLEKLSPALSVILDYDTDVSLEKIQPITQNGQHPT
Assay type: cell-based

Compound	inhibition
Cc1cccc(NC(=O)CCN2CCN(c3ccccn3)CC2)c1	inactive

What follows are molecules tested against T1, D(2) dopamine receptor (assay: Agonist activity at human D2L receptor expressed in CHOK1 cells assessed as inhibition of forskolin-induced cAMP accumulation measured after 30 mins by Eu-cAMP tracer based TR-FRET assay relative to dopamine). Details: 0.5 h.
Assay type: cell-based

Compound	Emax [%]
Cc1cccc(NC(=O)CCN2CCN(c3ccccn3)CC2)c1	79.7
O=C(CN1CCN(c2ccccn2)CC1)Nc1cccnc1	38.6

What follows are molecules tested against T3, D(4) dopamine receptor (assay: Agonist activity at human D4 receptor expressed in CHOK1 cells assessed as inhibition of forskolin-induced cAMP accumulation measured after 30 mins by Eu-cAMP tracer based TR-FRET assay). Details: read-out: EC50.
Assay type: functional, cell-based
Procedure, shortened: (§3)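 LANCE Ultra TR-FRET cAMP assay in CHO-K1 cells stably expressing human D2R long isoform or D4R. Cells were plated in HBSS/5 mM HEPES/0.2 μM metabisulfite, then immediately given compound plus forskolin (10 μM final) for 30 min at room temperature. Eu-cAMP tracer and ULight-anti-cAMP were added for 2 h in the dark. Values are % of maximal dopamine signal, nonlinear regression of triplicate runs, n = 3–4.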

Compound	EC50 [nM]
Cc1cccc(NC(=O)CCN2CCN(c3ccccn3)CC2)c1	612
O=C(CN1CCN(c2ccccn2)CC1)Nc1cccnc1	1080

The molecules below were run against T2, D(3) dopamine receptor (assay: Displacement of [3H](R)-(+)-7-OH-DPAT from human D3 receptor expressed in HEK293 cell membranes measured after 90 mins by scintillation counting method). Details: not given.
Procedure, shortened: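 Fresh HEK293 hD3R membranes (40 μg/well) in 50 mM Tris, 10 mM MgCl2, 1 mM EDTA, pH 7.4 were incubated with 0.5 nM [3H]-(R)-(+)-7-OH-DPAT and half-log compound dilutions in 30% DMSO for 90 min at room temperature. Nonspecific binding was defined with 10 μM (+)-butaclamol. Samples were filtered on PEI-soaked GF/B filters and counted by scintillation.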

Compound	Ki [nM]
Cc1cccc(NC(=O)CCN2CCN(c3ccccn3)CC2)c1	781

These molecules were tested against T3, D(4) dopamine receptor (assay: Displacement of [3H]N-methylspiperone from human D4.4 receptor expressed in HEK293 cell membranes measured after 60 mins by scintillation counting method). Details: not given.
Procedure, shortened: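 Frozen HEK293 membranes stably expressing human D4.4R (30 μg/well) in EBSS-bicarbonate buffer, pH 7.4, were incubated with 0.4 nM [3H]N-methylspiperone and half-log compound dilutions (30% DMSO vehicle) for 60 min at room temperature. Nonspecific binding was defined by 10 μM (+)-butaclamol. Samples were filtered on GF/B filters and counted by scintillation.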

Compound	Ki [nM]
Cc1cccc(NC(=O)CCN2CCN(c3ccccn3)CC2)c1	297
O=C(CN1CCN(c2ccccn2)CC1)Nc1cccnc1	6410

What follows are molecules tested against D(1B) dopamine receptor (Homo sapiens) (UniProt P21918) (assay: Antagonist activity at D5 receptor (unknown origin) stably expressed in CHOK1 cells assessed as inhibition of dopamine-induced beta-arrestin recruitment measured after 90 mins by luminescence assay). Details: not given.
Chain of D(1B) dopamine receptor (Homo sapiens) (P21918 whole entry): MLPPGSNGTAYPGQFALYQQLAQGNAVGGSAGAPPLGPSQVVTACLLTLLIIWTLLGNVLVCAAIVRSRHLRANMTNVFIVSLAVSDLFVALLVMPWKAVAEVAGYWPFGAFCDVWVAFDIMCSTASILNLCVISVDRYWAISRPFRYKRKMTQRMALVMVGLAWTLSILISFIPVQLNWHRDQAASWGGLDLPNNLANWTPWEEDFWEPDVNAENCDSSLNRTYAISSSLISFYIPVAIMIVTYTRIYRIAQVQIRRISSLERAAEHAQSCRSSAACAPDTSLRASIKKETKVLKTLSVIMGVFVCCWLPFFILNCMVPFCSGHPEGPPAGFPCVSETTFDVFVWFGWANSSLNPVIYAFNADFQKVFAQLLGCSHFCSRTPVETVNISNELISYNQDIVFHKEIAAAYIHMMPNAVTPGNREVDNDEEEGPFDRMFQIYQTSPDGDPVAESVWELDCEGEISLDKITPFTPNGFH
Assay type: cell-based

Compound	inhibition
Cc1cccc(NC(=O)CCN2CCN(c3ccccn3)CC2)c1	inactive

These molecules were tested against T4, D(4) dopamine receptor (Homo sapiens) (UniProt P21917) (assay: Agonist activity at human D4 receptor expressed in CHOK1 cells assessed as inhibition of forskolin-induced cAMP accumulation measured after 30 mins by Eu-cAMP tracer based TR-FRET assay relative to dopamine). Details: not given.
T4 sequence (whole entry): T3 sequence (P21917 whole entry)
Assay type: functional, cell-based
Procedure, shortened: as §3

Compound	Emax [%]
O=C(CN1CCN(c2ccccn2)CC1)Nc1cccnc1	47.3

The molecules below were run against T4, D(4) dopamine receptor (Homo sapiens) (assay: Antagonist activity at human D4 receptor expressed in CHOK1 cells assessed as suppression of dopamine-induced inhibition of forskolin-stimulated cAMP accumulation measured after 30 mins by Eu-cAMP tracer based TR-FRET assay relative to dopamine). Details: not given.
Assay type: functional, cell-based
Design: concentration or dose not given beside the values

Compound	inhibition [%]
O=C(CN1CCN(c2ccccn2)CC1)Nc1cccnc1	100

The molecules below were run against T4, D(4) dopamine receptor (Homo sapiens) (assay: Antagonist activity at human D4 receptor expressed in CHOK1 cells assessed as inhibition of dopamine-induced beta-arrestin recruitment measured after 90 mins by luminescence assay relative to control). Details: not given.
Assay type: cell-based
Design: concentration or dose not given beside the values

Compound	inhibition [%]
O=C(CN1CCN(c2ccccn2)CC1)Nc1cccnc1	100

The molecules below were run against T4, D(4) dopamine receptor (Homo sapiens) (assay: Agonist activity at human D4 receptor expressed in CHOK1 cells assessed as induction of beta-arrestin recruitment measured after 90 mins by luminescence assay relative to control). Details: not given.
Assay type: cell-based
Procedure, shortened: as §1

Compound	Emax [%]
O=C(CN1CCN(c2ccccn2)CC1)Nc1cccnc1	19

What follows are molecules tested against D(1A) dopamine receptor (Homo sapiens) (UniProt P21728) (assay: Agonist activity at D1 receptor (unknown origin) stably expressed in CHOK1 cells assessed as induction of beta-arrestin recruitment measured after 90 mins by luminescence assay). Details: not given.
Assay type: cell-based

Compound	Activity
Cc1cccc(NC(=O)CCN2CCN(c3ccccn3)CC2)c1	inactive

These molecules were tested against T3, D(4) dopamine receptor (assay: Agonist activity at human D4 receptor expressed in CHOK1 cells assessed as induction of beta-arrestin recruitment measured after 90 mins by luminescence assay). Details: not given.
Assay type: cell-based
Procedure, shortened: as §1

Compound	EC50
Cc1cccc(NC(=O)CCN2CCN(c3ccccn3)CC2)c1	Not Active

Same assay, conditions: read-out: EC50

Compound	EC50 [nM]
O=C(CN1CCN(c2ccccn2)CC1)Nc1cccnc1	2660

The molecules below were run against T2, D(3) dopamine receptor (assay: Agonist activity at human D3 receptor expressed in CHOK1 cells assessed as induction of beta-arrestin recruitment measured after 90 mins by luminescence assay relative to control). Details: not given.
Assay type: cell-based
Procedure, shortened: as §1

Compound	Emax [%]
Cc1cccc(NC(=O)CCN2CCN(c3ccccn3)CC2)c1	41.4

These molecules were tested against T2, D(3) dopamine receptor (assay: Antagonist activity at human D3 receptor expressed in CHOK1 cells assessed as inhibition of dopamine-induced beta-arrestin recruitment measured after 90 mins by luminescence assay). Details: not given.
Assay type: cell-based
Procedure, shortened: as §2

Compound	IC50
O=C(CN1CCN(c2ccccn2)CC1)Nc1cccnc1	Not Active

Same assay, conditions: read-out: IC50

Compound	IC50 [nM]
Cc1cccc(NC(=O)CCN2CCN(c3ccccn3)CC2)c1	> 50000

Each molecule was assayed against D(1B) dopamine receptor (Homo sapiens) (UniProt P21918) (assay: Agonist activity at D5 receptor (unknown origin) stably expressed in CHOK1 cells assessed as induction of beta-arrestin recruitment measured after 90 mins by luminescence assay). Details: not given.
Assay type: cell-based

Compound	Activity
Cc1cccc(NC(=O)CCN2CCN(c3ccccn3)CC2)c1	inactive

The molecules below were run against T1, D(2) dopamine receptor (assay: Antagonist activity at human D2L receptor expressed in CHOK1 cells assessed as inhibition of dopamine-induced beta-arrestin recruitment measured after 90 mins by luminescence assay relative to control). Details: not given.
Assay type: cell-based
Procedure, shortened: as §2

Compound	INH [%]
Cc1cccc(NC(=O)CCN2CCN(c3ccccn3)CC2)c1	77.7
